Results: the RNAGym collection of RNA variant scans (doi:10.1002/anie.201605470)

B1: Osa-1-4 twister ribozyme (parent)
chain: CCGCCUAACACUGCCAAUGCCGGUCCCAAGCCCGGAUAAAAGUGGAGGGGGCGG

Variants of: B1
Assay: self-cleavage, relative activity (ratio to wild type); higher = more cleavage; co-transcriptional
How it was run: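 For each read, cleavage status was taken from whether upstream sequence was present. The reads came from an Oryza sativa twister ribozyme of 54 nucleotides, whose DNA template was synthesised with 97 % wild-type base and 1 % of each other base at the 48 positions downstream of the cleavage site. The template was transcribed in vitro at 37 °C for 2 h with co-transcriptional self-cleavage, and the RNA was reverse-transcribed using a template-switching oligonucleotide, PCR-amplified and deep-sequenced. Relative activity is the fraction cleaved normalised to wild type.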

In order of rising self-cleavage:
1. CCGCCUAACACUGCCAAUGCCGGGCCCAAGCCCGGAUAAAAGUGGAGGAGGCGG [G49A U24G]  0.01
2. CCGCCUAACACUGCCAAUGCCGGGCCCAAGCCCGGAUAAAAGUGGAGGCGGCGG [G49C U24G]  0.01
3. CCGCCUAACACUGCCAAUGCCGGACCCAAGCCCGGAUAAAAGUGGAGGCGGCGG [G49C U24A]  0.03
4. CCGCCUAACACUGCCAAUGCCGGUCCCAAGCCCGGAUAAAAGUGGAGGCGGCCG [G49C G53C]  0.03
5. CCGCCUAACACUGCCAAUGCCGGUCCCAAGCCCGGAUAAAAGCGGAGGUGGCGG [G49U U43C]  0.04
6. CCGCCUAACACCGCCAAUGCCGGUCCCAAGCCCGGAUAAAAGUGGAGGCGGCGG [G49C U12C]  0.04
7. CCGCCUAACACUGCCAAUGCCGGUCCCAAGCCCGGAAAAAAGUGGAGGCGGCGG [G49C U37A]  0.05
8. CCGCCUAACACUGCCAACGCCGGUCCCAAGCCCGGAUAAAAGUGGAGGCGGCGG [G49C U18C]  0.05
9. CCGCCUAACACUGCCAAAGCCGGUCCCAAGCCCGGAUAAAAGUGGAGGCGGCGG [G49C U18A]  0.05
10. CCGCCUAACACUGCCAAUGCCGGUCCCAAGCCCGGAUAAAAGUGGAGGCGGCGC [G49C G54C]  0.05
11. CCGCCUAACACUGCCAAUGCCGGCCCCAAGCCCGGAUAAAAGUGGAGGCGGCGG [G49C U24C]  0.05
12. CCGCCUAACACUGCCAAUGCCGGUCCCAAGCCCGGAUAAAAGUGGAGGCGGCUG [G49C G53U]  0.05
13. CCGCCUAACACUGCCAAUGCCGGUCCCAAGCCCGGAUAAAAGGGGAGGUGGCGG [G49U U43G]  0.06
14. CCGCCUAACACUGCCAAUGCCGGUCCCAAGCCCGGAUAAAAGUGGAGGUGCCGG [G49U G51C]  0.06
15. CCGCCUAACACUGCCAAUGCCGGUCCCAAGCCCGGAUAAAAGUGGAGGCGGCGA [G49C G54A]  0.06
16. CCGCCUAACACGGCCAAUGCCGGUCCCAAGCCCGGAUAAAAGUGGAGGCGGCGG [G49C U12G]  0.06
17. CCGCCUAACACUGCCAAUGCCGGUCCCAAGCCCGGAUAAAAGCGGAGGAGGCGG [G49A U43C]  0.07
18. CCGCCUAACACUGCCAAUGCCGGUCCCAAGCCCGGACAAAAGUGGAGGCGGCGG [G49C U37C]  0.07
19. CCGCCUAACACUGCCAAUGCCGGUCCCAAGCCCGGAUAAAAGUGGAGGCGGCGG [G49C]  0.07
20. CCGCCUAACACUGCCAAUGCCGGUCCCAAGCCCGGAUAAAAGGGGAGGAGGCGG [G49A U43G]  0.08
21. CCGCCUAACACUGCCAAUGCCGGUCCCAAGCCCGGAUAAAAGAGGAGGAGGCGG [G49A U43A]  0.08
22. CCGCCUAACACUGCCAAUGCCGGUCCCAAGCCCGGAGAAAAGUGGAGGCGGCGG [G49C U37G]  0.08
23. CCGCCUAACACUGCCAAUGCCGGUCCCAAGCCCGGAUAAAAGAGGAGGUGGCGG [G49U U43A]  0.08
24. CCGCCUAACACUGCCAAUGCCGGUCCCAAGCCCGGAUAAAAGUGGAGGCGGCGU [G49C G54U]  0.08
25. CCGCCUAACACAGCCAAUGCCGGUCCCAAGCCCGGAUAAAAGUGGAGGCGGCGG [G49C U12A]  0.08
26. CCGCCUAACACUGCCAAUGCCGGUCCCAAGCCCGGAUAAAAGUGGAGGGCCCGG [G50C G51C]  0.08
27. CCGCCUAACACUGCCAAGGCCGGUCCCAAGCCCGGAUAAAAGUGGAGGCGGCGG [G49C U18G]  0.09
28. CCGCCUAACACUGCCAAUGCCGGUCCCAAGCCCGGAUAAAAGUGGAGGGCGCGC [G50C G54C]  0.1
29. CCGCCUAACACGGCCAAUGCCGGUCCCAAGCCCGGAUAAAAGUGGAGGGAGCGG [G50A U12G]  0.11
30. CCGCCUAACACUGCCAAUGCCGGUCCCAAGCCCGGAUAAAAGUGGAGGUGUCGG [G49U G51U]  0.12
31. CCGCCUAACACUGCCAAUGCCGGUCCCAAGCCCGGAAAAAAGUGGAGGAGGCGG [G49A U37A]  0.13
32. CCGCCUAACACUGCCAAUGCCGGUCCCAAGCCCGGAUAAAAGUGGAGGGCGCGA [G50C G54A]  0.15
33. CCGCCUAACACUGCCAAUGCCGGUCCCAAGCCCGGAUAAAAGGGGAGGGAGCGG [G50A U43G]  0.15
34. CCGCCUAACACUGCCAAAGCCGGUCCCAAGCCCGGAUAAAAGUGGAGGUGGCGG [G49U U18A]  0.15
35. CCGCCUAACACUGCCAACGCCGGUCCCAAGCCCGGAUAAAAGUGGAGGUGGCGG [G49U U18C]  0.16
36. CCGCCUAACACUGCCAAUGCCGGUCCCAAGCCCGGACAAAAGUGGAGGAGGCGG [G49A U37C]  0.19
37. CCGCCUAACACUGCCAAUGCCGGUCCCAAGCCCGGAUAAAAGUGGAGGUGGCGG [G49U]  0.23
38. CCGCCUAACACUGCCAAUGCCGGUCCCAAGCCCGGAGAAAAGUGGAGGAGGCGG [G49A U37G]  0.27
39. CCGCCUAACACUGCCAAGGCCGGUCCCAAGCCCGGAUAAAAGUGGAGGUGGCGG [G49U U18G]  0.29
40. CCGCCUAACACUGCCAAUGCCGGUCCCAAGCCCGGAUAAAAGUGGAGGUGACGG [G49U G51A]  0.32
41. CCGCCUAACACUGCCAAUGCCGGUCCCAAGCCCGGAUAAAAGUGGAGGGCUCGG [G50C G51U]  0.32
42. CCGCCUAACACUGCCAAUGCCGGUCCCAAGCCCGGAUAAAAGCGGAGGGAGCGG [G50A U43C]  0.35
43. CCGCCUAACACCGCCAAUGCCGGUCCCAAGCCCGGAUAAAAGUGGAGGGAGCGG [G50A U12C]  0.37
44. CCGCCUAACACUGCCAAUGCCGGUCCCAAGCCCGGAUAAAAGAGGAGGGAGCGG [G50A U43A]  0.38
45. CCGCCUAACACAGCCAAUGCCGGUCCCAAGCCCGGAUAAAAGUGGAGGGAGCGG [G50A U12A]  0.44
46. CCGCCUAACACUGCCAAUGCCGGUCCCAAGCCCGGAUAAAAGUGGAGGGCACGG [G50C G51A]  0.71
47. CCGCCUAACACUGCCAAUGCCGGUCCCAAGCCCGGAUAAAAGUGGAGGGAGCGG [G50A]  0.76
48. CCGCCUAACACUGCCAAUGCCGGUCCCAAGCCCGGAUAAAAGUGGAGGGCGCGG [G50C]  1.03
